# From ChEMBL document CHEMBL5724801, “EUbOPEN Chemogenomics Library - Multiplex” (2024)
# Where “and” joins values, the source holds several entries; their conditions need not be identical. Equal values may be shown once.
# System: U2OS
# Assay: Multiplex assay against U2OS
# Assay type: toxicity, cell-based
# Settings: human
# Summary of the method: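 Live cells were stained at seeding with Hoechst33342, BioTracker Green Microtubule Cytoskeleton Dye, MitoTracker Red and Annexin V Alexa Fluor 680, then imaged on a CQ1 microscope at 37°C and 5% CO2 after compound addition. CellPathfinder machine-learning gating split cells into Hoechst high-intensity objects or normal cells. Normal cells were split into healthy, pyknosed or fragmented nuclei, and pyknosed cells into mitotic or apoptotic. Tubulin, mitochondrial-mass and membrane-permeability phenotypes are per cents of healthy-nucleus cells.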
# [1] = 12 h, 1 µM, compound concentration 1 uM
# [2] = 12 h, 10 µM, compound concentration 10 uM
# [3] = 24 h, 1 µM, compound concentration 1 uM
# [4] = 24 h, 10 µM, compound concentration 10 uM
# [5] = 48 h, 1 µM, compound concentration 1 uM
# [6] = 48 h, 10 µM, compound concentration 10 uM
smiles,measurement,setting,value
CC(C)(O)C(=O)N1CCN(c2ccc(C(F)(F)F)c(C3=C(c4c[nH]c5ccccc45)C(=O)NC3=O)c2)CC1,Population Apoptotic (%),[1],88% and 92%
same,Population Fragmented Nuclei (%),[1],29% and 14%
same,Population Healthy Nuclei (%),[1],63% and 75%
same,Population Hoechst High Intensity Objects (%),[1],3% and 1%
same,Population Membrane Permeable-Phenotype (%),[1],5% and 4%
same,Population Mitochondria Different-Phenotype (%),[1],2% and 4%
same,Population Mitotic Cells (%),[1],11% and 7%
same,Population Normal (%),[1],96% and 98%
same,Population Pyknosed Nuclei (%),[1],7% and 9%
same,Population Tubulin-Different-Phenotype (%),[1],3%
same,Total Cell Count,[1],238 and 134
same,Population Apoptotic (%),[2],76% and 50%
same,Population Healthy Nuclei (%),[2],46% and 77%
same,Population Hoechst High Intensity Objects (%),[2],6% and 1%
same,Population Membrane Permeable-Phenotype (%),[2],39% and 14%
same,Population Mitochondria Different-Phenotype (%),[2],23% and 14%
same,Population Mitotic Cells (%),[2],24% and 50%
same,Population Normal (%),[2],93% and 98%
same,Population Pyknosed Nuclei (%),[2],16%
same,Population Tubulin-Different-Phenotype (%),[2],30% and 15%
same,Total Cell Count,[2],166 and 148
same,Population Apoptotic (%),[3],89% and 82%
same,Population Fragmented Nuclei (%),[3],27% and 22%
same,Population Healthy Nuclei (%),[3],61% and 67%
same,Population Hoechst High Intensity Objects (%),[3],3% and 0%
same,Population Membrane Permeable-Phenotype (%),[3],7% and 4%
same,Population Mitochondria Different-Phenotype (%),[3],3% and 2%
same,Population Mitotic Cells (%),[3],10% and 17%
same,Population Normal (%),[3],96% and 100%
same,Population Pyknosed Nuclei (%),[3],11% and 9%
same,Population Tubulin-Different-Phenotype (%),[3],5% and 2%
same,Total Cell Count,[3],263 and 172
same,Population Apoptotic (%),[4],87% and 70%
same,Population Fragmented Nuclei (%),[4],48% and 16%
same,Population Healthy Nuclei (%),[4],27% and 53%
same,Population Hoechst High Intensity Objects (%),[4],6% and 2%
same,Population Membrane Permeable-Phenotype (%),[4],11% and 15%
same,Population Mitochondria Different-Phenotype (%),[4],34% and 24%
same,Population Mitotic Cells (%),[4],12% and 29%
same,Population Normal (%),[4],93% and 97%
same,Population Pyknosed Nuclei (%),[4],24% and 29%
same,Population Tubulin-Different-Phenotype (%),[4],15% and 11%
same,Total Cell Count,[4],172 and 152
same,Population Apoptotic (%),[5],95% and 85%
same,Population Fragmented Nuclei (%),[5],21% and 17%
same,Population Healthy Nuclei (%),[5],65% and 73%
same,Population Hoechst High Intensity Objects (%),[5],3% and 1%
same,Population Membrane Permeable-Phenotype (%),[5],6% and 7%
same,Population Mitochondria Different-Phenotype (%),[5],4% and 3%
same,Population Mitotic Cells (%),[5],4% and 14%
same,Population Normal (%),[5],96% and 98%
same,Population Pyknosed Nuclei (%),[5],12% and 9%
same,Population Tubulin-Different-Phenotype (%),[5],5% and 2%
same,Total Cell Count,[5],377 and 233
same,Population Apoptotic (%),[6],95% and 96%
same,Population Fragmented Nuclei (%),[6],57% and 31%
same,Population Healthy Nuclei (%),[6],11% and 27%
same,Population Hoechst High Intensity Objects (%),[6],14% and 7%
same,Population Membrane Permeable-Phenotype (%),[6],27% and 17%
same,Population Mitochondria Different-Phenotype (%),[6],16% and 14%
same,Population Mitotic Cells (%),[6],4% and 3%
same,Population Normal (%),[6],85% and 92%
same,Population Pyknosed Nuclei (%),[6],30% and 41%
same,Population Tubulin-Different-Phenotype (%),[6],11% and 17%
same,Total Cell Count,[6],177 and 163
COc1cc(C(=O)N(CCCc2ccccc2)Cc2ccc(CC(=O)O)cc2)cc(OC)c1C,Population Apoptotic (%),[1],95% and 70%
same,Population Fragmented Nuclei (%),[1],29% and 23%
same,Population Healthy Nuclei (%),[1],60% and 65%
same,Population Hoechst High Intensity Objects (%),[1],4%
same,Population Membrane Permeable-Phenotype (%),[1],7% and 8%
same,Population Mitochondria Different-Phenotype (%),[1],4% and 1%
same,Population Normal (%),[1],95%
same,Population Pyknosed Nuclei (%),[1],10% and 11%
same,Population Tubulin-Different-Phenotype (%),[1],4% and 1%
same,Total Cell Count,[1],228 and 93
same,Population Apoptotic (%),[2],82% and 100%
same,Population Fragmented Nuclei (%),[2],22% and 15%
same,Population Healthy Nuclei (%),[2],71% and 79%
same,Population Hoechst High Intensity Objects (%),[2],0% and 1%
same,Population Membrane Permeable-Phenotype (%),[2],5% and 2%
same,Population Mitochondria Different-Phenotype (%),[2],0% and 3%
same,Population Mitotic Cells (%),[2],17% and 0%
same,Population Normal (%),[2],99% and 98%
same,Population Pyknosed Nuclei (%),[2],6% and 4%
same,Population Tubulin-Different-Phenotype (%),[2],2% and 4%
same,Total Cell Count,[2],262 and 171
same,Population Apoptotic (%),[3],84% and 73%
same,Population Fragmented Nuclei (%),[3],29% and 22%
same,Population Healthy Nuclei (%),[3],61% and 64%
same,Population Hoechst High Intensity Objects (%),[3],2% and 4%
same,Population Membrane Permeable-Phenotype (%),[3],7% and 2%
same,Population Mitochondria Different-Phenotype (%),[3],6% and 2%
same,Population Mitotic Cells (%),[3],15% and 26%
same,Population Normal (%),[3],97% and 95%
same,Population Pyknosed Nuclei (%),[3],9% and 13%
same,Population Tubulin-Different-Phenotype (%),[3],4% and 0%
same,Total Cell Count,[3],288 and 120
same,Population Apoptotic (%),[4],94% and 84%
same,Population Fragmented Nuclei (%),[4],18% and 12%
same,Population Healthy Nuclei (%),[4],76% and 80%
same,Population Hoechst High Intensity Objects (%),[4],0% and 2%
same,Population Membrane Permeable-Phenotype (%),[4],7%
same,Population Mitochondria Different-Phenotype (%),[4],2% and 5%
same,Population Mitotic Cells (%),[4],5% and 15%
same,Population Normal (%),[4],99% and 97%
same,Population Pyknosed Nuclei (%),[4],5% and 6%
same,Population Tubulin-Different-Phenotype (%),[4],3% and 5%
same,Total Cell Count,[4],318 and 192
same,Population Apoptotic (%),[5],86% and 78%
same,Population Fragmented Nuclei (%),[5],23% and 22%
same,Population Healthy Nuclei (%),[5],69% and 64%
same,Population Hoechst High Intensity Objects (%),[5],3% and 6%
same,Population Membrane Permeable-Phenotype (%),[5],5% and 7%
same,Population Mitochondria Different-Phenotype (%),[5],2% and 5%
same,Population Mitotic Cells (%),[5],13% and 21%
same,Population Normal (%),[5],96% and 93%
same,Population Pyknosed Nuclei (%),[5],7% and 12%
same,Population Tubulin-Different-Phenotype (%),[5],4% and 6%
same,Total Cell Count,[5],408 and 159
same,Population Apoptotic (%),[6],93% and 94%
same,Population Fragmented Nuclei (%),[6],18% and 15%
same,Population Healthy Nuclei (%),[6],75% and 71%
same,Population Hoechst High Intensity Objects (%),[6],1% and 3%
same,Population Membrane Permeable-Phenotype (%),[6],4% and 8%
same,Population Mitochondria Different-Phenotype (%),[6],2% and 1%
same,Population Mitotic Cells (%),[6],6% and 5%
same,Population Normal (%),[6],98% and 96%
same,Population Pyknosed Nuclei (%),[6],6% and 13%
same,Population Tubulin-Different-Phenotype (%),[6],2% and 4%
same,Total Cell Count,[6],504 and 280
C[C@H](N)COC(=O)[C@@H](CCCCN)NC(=O)Cc1c(-c2ccc3ccccc3c2)[nH]c2c1ccc1ccccc12,Population Apoptotic (%),[1],73% and 75%
same,Population Fragmented Nuclei (%),[1],26% and 14%
same,Population Healthy Nuclei (%),[1],66% and 78%
same,Population Hoechst High Intensity Objects (%),[1],3% and 0%
same,Population Membrane Permeable-Phenotype (%),[1],6% and 4%
same,Population Mitochondria Different-Phenotype (%),[1],3% and 2%
same,Population Mitotic Cells (%),[1],26% and 25%
same,Population Normal (%),[1],96% and 99%
same,Population Pyknosed Nuclei (%),[1],6%
same,Population Tubulin-Different-Phenotype (%),[1],3% and 4%
same,Total Cell Count,[1],244 and 128
same,Population Apoptotic (%),[2],78% and 50%
same,Population Fragmented Nuclei (%),[2],23% and 24%
same,Population Healthy Nuclei (%),[2],69% and 73%
same,Population Hoechst High Intensity Objects (%),[2],2% and 0%
same,Population Mitochondria Different-Phenotype (%),[2],1% and 3%
same,Population Mitotic Cells (%),[2],21% and 50%
same,Population Normal (%),[2],97% and 100%
same,Population Pyknosed Nuclei (%),[2],7% and 1%
same,Population Tubulin-Different-Phenotype (%),[2],3% and 5%
same,Total Cell Count,[2],279 and 106
same,Population Apoptotic (%),[3],83% and 90%
same,Population Fragmented Nuclei (%),[3],22% and 16%
same,Population Healthy Nuclei (%),[3],68% and 77%
same,Population Hoechst High Intensity Objects (%),[3],2% and 1%
same,Population Membrane Permeable-Phenotype (%),[3],3% and 6%
same,Population Mitochondria Different-Phenotype (%),[3],1%
same,Population Mitotic Cells (%),[3],16% and 10%
same,Population Normal (%),[3],97% and 98%
same,Population Pyknosed Nuclei (%),[3],8% and 5%
same,Population Tubulin-Different-Phenotype (%),[3],2% and 3%
same,Total Cell Count,[3],292 and 170
same,Population Apoptotic (%),[4],81% and 100%
same,Population Fragmented Nuclei (%),[4],19% and 17%
same,Population Healthy Nuclei (%),[4],73% and 79%
same,Population Hoechst High Intensity Objects (%),[4],2%
same,Population Membrane Permeable-Phenotype (%),[4],5% and 11%
same,Population Mitochondria Different-Phenotype (%),[4],1% and 3%
same,Population Mitotic Cells (%),[4],18% and 0%
same,Population Normal (%),[4],97%
same,Population Pyknosed Nuclei (%),[4],6% and 2%
same,Population Tubulin-Different-Phenotype (%),[4],2% and 6%
same,Total Cell Count,[4],337 and 142
same,Population Apoptotic (%),[5],79% and 73%
same,Population Fragmented Nuclei (%),[5],16% and 17%
same,Population Healthy Nuclei (%),[5],78% and 73%
same,Population Hoechst High Intensity Objects (%),[5],1% and 2%
same,Population Membrane Permeable-Phenotype (%),[5],2% and 3%
same,Population Mitochondria Different-Phenotype (%),[5],2% and 4%
same,Population Mitotic Cells (%),[5],20% and 26%
same,Population Normal (%),[5],98% and 97%
same,Population Pyknosed Nuclei (%),[5],5% and 8%
same,Population Tubulin-Different-Phenotype (%),[5],2% and 1%
same,Total Cell Count,[5],440 and 231
same,Population Apoptotic (%),[6],90%
same,Population Fragmented Nuclei (%),[6],14% and 16%
same,Population Healthy Nuclei (%),[6],74% and 77%
same,Population Hoechst High Intensity Objects (%),[6],4%
same,Population Membrane Permeable-Phenotype (%),[6],6% and 16%
same,Population Mitochondria Different-Phenotype (%),[6],1% and 2%
same,Population Mitotic Cells (%),[6],9% and 10%
same,Population Normal (%),[6],95%
same,Population Pyknosed Nuclei (%),[6],10% and 5%
same,Population Tubulin-Different-Phenotype (%),[6],2% and 6%
same,Total Cell Count,[6],505 and 184
